ChEMBL document CHEMBL1124094, “Synthesis and pharmacological activity of angiotensin converting enzyme inhibitors: N-(mercaptoacyl)-4-substituted-(S)-prolines” (J Med Chem, 1988)
Values belong to the compound of their own block, whether it stands above or below them. The source made the active and inactive calls. The rule behind the calls is not given here.

What was measured:
[1] = tested on: Rattus norvegicus; assay: Compound was tested for bradykinin potentiation at 0.1 ug/kg dose.; format: functional
[2] = molecular target: T1, Angiotensin-converting enzyme (Oryctolagus cuniculus) (UniProt P12822); assay: In vitro inhibition of Angiotensin I converting enzyme relative to captopril(=1)
T1 sequence (whole entry): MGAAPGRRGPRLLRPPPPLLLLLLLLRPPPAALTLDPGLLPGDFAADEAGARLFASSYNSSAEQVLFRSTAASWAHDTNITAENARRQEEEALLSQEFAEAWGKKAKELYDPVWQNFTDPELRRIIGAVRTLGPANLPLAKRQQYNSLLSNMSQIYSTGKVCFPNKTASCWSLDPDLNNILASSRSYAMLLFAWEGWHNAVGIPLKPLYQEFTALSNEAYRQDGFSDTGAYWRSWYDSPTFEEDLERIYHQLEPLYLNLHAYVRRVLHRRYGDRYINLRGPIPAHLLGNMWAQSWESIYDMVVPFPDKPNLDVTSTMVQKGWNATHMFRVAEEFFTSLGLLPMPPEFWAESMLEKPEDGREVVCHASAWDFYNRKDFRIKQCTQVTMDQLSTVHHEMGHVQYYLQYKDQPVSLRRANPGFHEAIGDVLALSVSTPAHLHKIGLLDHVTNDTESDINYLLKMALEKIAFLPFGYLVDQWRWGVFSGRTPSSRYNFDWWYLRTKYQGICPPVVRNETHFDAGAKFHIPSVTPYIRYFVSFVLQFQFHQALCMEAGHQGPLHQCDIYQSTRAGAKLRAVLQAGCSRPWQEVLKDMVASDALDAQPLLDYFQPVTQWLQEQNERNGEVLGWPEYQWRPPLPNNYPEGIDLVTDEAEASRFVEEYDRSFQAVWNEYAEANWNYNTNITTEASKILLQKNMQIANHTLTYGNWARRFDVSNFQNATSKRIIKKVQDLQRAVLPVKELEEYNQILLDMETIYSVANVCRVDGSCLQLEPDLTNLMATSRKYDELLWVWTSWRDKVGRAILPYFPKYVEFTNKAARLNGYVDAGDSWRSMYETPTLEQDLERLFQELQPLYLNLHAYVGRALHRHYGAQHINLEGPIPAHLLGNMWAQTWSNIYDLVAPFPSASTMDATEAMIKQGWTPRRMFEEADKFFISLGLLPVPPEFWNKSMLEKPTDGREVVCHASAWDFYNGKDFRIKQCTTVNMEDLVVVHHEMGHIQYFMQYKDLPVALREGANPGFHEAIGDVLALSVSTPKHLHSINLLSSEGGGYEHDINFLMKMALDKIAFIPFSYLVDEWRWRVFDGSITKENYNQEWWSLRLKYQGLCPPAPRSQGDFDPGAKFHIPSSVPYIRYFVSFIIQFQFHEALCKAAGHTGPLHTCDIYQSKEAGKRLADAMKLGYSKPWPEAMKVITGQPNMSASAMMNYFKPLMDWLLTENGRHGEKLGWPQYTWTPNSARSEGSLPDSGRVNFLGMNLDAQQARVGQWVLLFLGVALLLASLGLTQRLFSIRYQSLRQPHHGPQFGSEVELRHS
Procedure, shortened: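 Crude ACE from rabbit lung acetone powder extracted in 50 mM potassium phosphate pH 8.3, spun 40000g. Final assay: 100 mM phosphate pH 8.3, 300 mM NaCl, 5 mM hippuryl-His-Leu; enzyme added last, 30 min at 37 °C, stopped with HCl. Hippuric acid extracted into EtOAc, dried, redissolved in water, read by absorbance.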

[3] = tested on: Rattus norvegicus; assay: Compound was tested orally on the spontaneous hypertensive rat and blood pressure noted at half-hour interval; format: functional
Procedure, shortened: (§1)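 Spontaneously hypertensive rats; drug in 0.4% methylcellulose, or water, saline or 5% ethanol. Aortic catheter via caudal artery under ether, rats conscious in restrainers; pressure averaged over 30 min, heart rate from pulse trace. Dosed after about 90 min, usually followed for 4 h.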

[4] = molecular target: T2, Angiotensin-converting enzyme (Rattus norvegicus) (UniProt P47820); assay: Compound was tested for bradykinin potentiation at 0.1 ug/kg dose; format: functional
T2 sequence (whole entry): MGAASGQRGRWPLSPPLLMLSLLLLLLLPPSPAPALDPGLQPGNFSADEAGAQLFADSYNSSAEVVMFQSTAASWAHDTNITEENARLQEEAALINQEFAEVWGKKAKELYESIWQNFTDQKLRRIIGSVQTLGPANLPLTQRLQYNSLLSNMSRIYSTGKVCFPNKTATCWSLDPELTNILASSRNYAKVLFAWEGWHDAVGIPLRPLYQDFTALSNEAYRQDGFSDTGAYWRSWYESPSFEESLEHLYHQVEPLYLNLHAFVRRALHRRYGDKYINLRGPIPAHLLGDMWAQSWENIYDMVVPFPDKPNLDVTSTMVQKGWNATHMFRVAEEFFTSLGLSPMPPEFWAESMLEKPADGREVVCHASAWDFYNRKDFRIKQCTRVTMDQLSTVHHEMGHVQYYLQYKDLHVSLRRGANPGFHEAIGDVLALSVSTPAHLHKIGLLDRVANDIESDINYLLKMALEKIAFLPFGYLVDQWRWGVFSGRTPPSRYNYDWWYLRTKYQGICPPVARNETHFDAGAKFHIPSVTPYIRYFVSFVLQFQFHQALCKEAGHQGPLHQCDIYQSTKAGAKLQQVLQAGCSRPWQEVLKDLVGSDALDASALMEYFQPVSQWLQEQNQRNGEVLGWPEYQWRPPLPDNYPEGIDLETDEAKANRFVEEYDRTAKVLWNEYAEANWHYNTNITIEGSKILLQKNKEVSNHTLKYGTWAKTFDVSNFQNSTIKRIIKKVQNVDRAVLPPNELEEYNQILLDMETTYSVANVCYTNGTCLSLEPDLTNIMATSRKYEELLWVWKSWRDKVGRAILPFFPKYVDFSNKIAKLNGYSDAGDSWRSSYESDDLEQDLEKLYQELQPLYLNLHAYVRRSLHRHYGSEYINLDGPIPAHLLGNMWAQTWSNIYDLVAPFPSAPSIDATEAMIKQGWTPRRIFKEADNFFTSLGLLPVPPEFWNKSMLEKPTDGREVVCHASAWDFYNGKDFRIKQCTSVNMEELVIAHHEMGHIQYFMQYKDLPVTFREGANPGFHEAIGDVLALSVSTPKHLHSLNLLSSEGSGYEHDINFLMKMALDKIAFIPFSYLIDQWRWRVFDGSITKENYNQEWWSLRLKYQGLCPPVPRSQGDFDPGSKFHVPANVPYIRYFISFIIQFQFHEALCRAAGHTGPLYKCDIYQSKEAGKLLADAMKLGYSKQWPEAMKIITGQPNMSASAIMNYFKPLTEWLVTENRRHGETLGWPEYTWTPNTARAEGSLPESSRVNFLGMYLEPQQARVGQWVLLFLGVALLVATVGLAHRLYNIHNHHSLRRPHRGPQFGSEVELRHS

[5] = molecular target: T2, Angiotensin-converting enzyme (Rattus norvegicus); assay: (§2) In vivo inhibition of Angiotensin I converting enzyme in anaesthetized rats; format: organism-based
Procedure, shortened: (§3)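 Sprague–Dawley rats under inactin (100 mg/kg) or dial urethane; carotid and jugular cannulas, arterial blood pressure recorded. Angiotensin I response as percent of control; ID50 by linear regression.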

[6] = molecular target: T2, Angiotensin-converting enzyme (Rattus norvegicus); assay: as §2; format: organism-based; remark: listed apart in the source
[7] = molecular target: T2, Angiotensin-converting enzyme (Rattus norvegicus); assay: In vivo inhibition of Angiotensin I converting enzyme at 100ug/Kg in anaesthetized rats;o denotes 'Inactive'; format: organism-based; procedure, shortened: as §3
[8] = species on record: Rattus norvegicus; assay: Compound was tested peroral on the spontaneous hypertensive rat; format: functional; procedure, shortened: as §1
[9] = molecular target: T2, Angiotensin-converting enzyme (Rattus norvegicus); assay: In vivo inhibition of Angiotensin I converting enzyme at 100ug/Kg in anaesthetized rats;z denotes 'Inactive'; format: organism-based; procedure, shortened: as §3
[10] = molecular target: T2, Angiotensin-converting enzyme (Rattus norvegicus); assay: In vivo inhibition of Angiotensin I converting enzyme at […] in anaesthetized rats;z denotes 'Inactive'; format: organism-based; procedure, shortened: as §3
[11] = molecular target: T2, Angiotensin-converting enzyme (Rattus norvegicus); assay: In vivo inhibition of Angiotensin I converting enzyme at 100 ug/kg in anaesthetized rats; format: organism-based; procedure, shortened: as §3
[12] = molecular target: T2, Angiotensin-converting enzyme (Rattus norvegicus); assay: In vivo inhibition of Angiotensin I converting enzyme at […] in anaesthetized rats.;z denotes 'Inactive'; format: organism-based; procedure, shortened: as §3

Structure (SMILES): C[C@H](CS)C(=O)N1CC2(C[C@H]1C(=O)O)SCCS2
Delta blood pressure [1]: 43 mmHg
relative potency [2]: 4
SHR delta blood pressure [3]: 17 dec

Structure (SMILES): COC1(OC)C[C@@H](C(=O)O)N(C(=O)C(C)CS)C1 (stereo not given in full)
relative potency [2]: 0.9

Structure (SMILES): CC(CS)C(=O)N1CC2(C[C@H]1C(=O)O)SCCCS2 (stereo not given in full)
ID50 [6]: 0.048 mg/kg
relative potency [2]: 1.07

Structure (SMILES): CC(CS)C(=O)N1C[C@H](Oc2ccc(Cl)cc2)C[C@H]1C(=O)O (stereo not given in full)
Delta blood pressure [4]: 23 mmHg
ID50 [7]: inactive

Structure (SMILES): O=C(O)[C@@H]1CC2(CN1C(=O)CCS)SCCS2
ID50 [6]: 0.078 mg/kg
Delta blood pressure [4]: 38 mmHg
relative potency [2]: 2.6

Structure (SMILES): CC(CS)C(=O)N1C[C@H](OCc2ccccc2)C[C@H]1C(=O)O (stereo not given in full)
Delta blood pressure [4]: 47 mmHg
ID50 [5]: 0.508 mg/kg

Structure (SMILES): CC(CS)C(=O)N1CC2(C[C@H]1C(=O)O)OCC(C)(C)CO2 (stereo not given in full)
ID50 [6]: 0.359 mg/kg
Delta blood pressure [4]: 46 mmHg
relative potency [2]: 1
Delta blood pressure [3]: 25 mmHg

Structure (SMILES): COC1=C[C@@H](C(=O)O)N(C(=O)C(C)CS)C1 (stereo not given in full)
Delta blood pressure [4]: 52 mmHg
ID50 [7]: inactive

Structure (SMILES): CC(CS)C(=O)N1CC2(C[C@H]1C(=O)O)OCCO2 (stereo not given in full)
ID50 [6]: 0.065 mg/kg
Delta blood pressure [4]: 43 mmHg
relative potency [2]: 1

Structure (SMILES): CC(CS)C(=O)N1CC2(C[C@H]1C(=O)O)SCCS2 (stereo not given in full)
ID50 [6]: 0.026 mg/kg
Delta blood pressure [4]: 34 mmHg
relative potency [2]: 1.26
SHR delta blood pressure [3]: 22 dec
SHR delta blood pressure [8]: 35 dec

Structure (SMILES): CC(CS)C(=O)N1C[C@H](OCCOc2ccccc2)C[C@H]1C(=O)O (stereo not given in full)
Delta blood pressure [4]: 9 mmHg
ID50 [7]: inactive

Structure (SMILES): CC(CS)C(=O)N1C[C@@H](SCc2ccccc2)C[C@H]1C(=O)O (stereo not given in full)
Delta blood pressure [4]: 5 mmHg
ID50 [10]: Inactive at 100 ug/kg

Structure (SMILES): O=C(O)[C@@H]1CC2(CN1C(=O)CCS)SCCCS2
ID50 [6]: 0.01 mg/kg
Delta blood pressure [4]: 19 mmHg
relative potency [2]: 1

Structure (SMILES): CC(CS)C(=O)N1C[C@@H](OCc2ccccc2)C[C@H]1C(=O)O (stereo not given in full)
ID50 [12]: Inactive at 100 ug/kg
Delta blood pressure [4]: 40 mmHg
relative potency [2]: 0.56

Second part, led by results:

ID50 [5]: 0.372 mg/kg
Structure (SMILES): CCOCCO[C@@H]1C[C@@H](C(=O)O)N(C(=O)C(C)CS)C1 (stereo not given in full)
Delta blood pressure [4]: 45 mmHg

ID50 [5]: 0.367 mg/kg
Structure (SMILES): CC(CS)C(=O)N1C[C@@H](O)C[C@H]1C(=O)O (stereo not given in full)
Delta blood pressure [4]: 40 mmHg

relative potency [2]: 0.53
ID50 [5]: 0.073 mg/kg
Structure (SMILES): CO[C@H]1C[C@@H](C(=O)O)N(C(=O)C(C)CS)C1 (stereo not given in full)
Delta blood pressure [4]: 60 mmHg

ID50 [7]: inactive
Structure (SMILES): CC(CS)C(=O)N1C[C@H](F)C[C@H]1C(=O)O (stereo not given in full)
Delta blood pressure [4]: 53 mmHg

ID50 [7]: inactive
Structure (SMILES): CC(CS)C(=O)N1C[C@@H](C#N)C[C@H]1C(=O)O (stereo not given in full)
Delta blood pressure [4]: 47 mmHg

ID50 [5]: 0.253 mg/kg
Structure (SMILES): CC(CS)C(=O)N1C[C@H](O)C[C@H]1C(=O)O (stereo not given in full)
Delta blood pressure [4]: 48 mmHg

relative potency [2]: 0.54
Structure (SMILES): CC(CS)C(=O)N1C[C@@H](N=[N+]=[N-])C[C@H]1C(=O)O (stereo not given in full)

ID50 [5]: 0.544 mg/kg
Structure (SMILES): CC(CS)C(=O)N1C[C@@H](Sc2ccccc2)C[C@H]1C(=O)O (stereo not given in full)
Delta blood pressure [4]: 22 mmHg

ID50 [5]: 0.398 mg/kg
Structure (SMILES): CS[C@H]1C[C@@H](C(=O)O)N(C(=O)C(C)CS)C1 (stereo not given in full)

relative potency [2]: 0.5
ID50 [5]: 1.21 mg/kg
Structure (SMILES): CO[C@@H]1C[C@@H](C(=O)O)N(C(=O)C(C)CS)C1 (stereo not given in full)

ID50 [9]: Inactive at 100 ug/kg
Structure (SMILES): CC(CS)C(=O)N1C[C@@H](SC2CCCCC2)C[C@H]1C(=O)O (stereo not given in full)
Delta blood pressure [4]: 6 mmHg

ID50 [11]: 0.581 mg/kg
Structure (SMILES): CC(CS)C(=O)N1C[C@@H](F)C[C@H]1C(=O)O (stereo not given in full)

relative potency [2]: 1
Structure (SMILES): CO/N=C1\C[C@@H](C(=O)O)N(C(=O)C(C)CS)C1 (stereo not given in full)
